High-throughput results from PubChem.
The list is not random: actives were taken first. Their share in the collection is about 4.8%.
CSC inhib – cancer stem cell viability inhibitors, primary screen, luminescence. cancer stem cell-like cells viability. inhibition, % at 7.5 µM. 300,000 compounds, 1.1% hits. AID 2717, 2010; in the data active = inhibition above about 75%; tested in HMLE shEcad cells
Beta cell apopt – inhibitors of cytokine-induced beta cell apoptosis, primary screen, luminescence; INS-1E cytokine-induced death, ATP luminescence, 48 h; percent of positive-control rescue, neutral wells zero; protection from apoptosis, % (no concentration beside the values); 300,000 compounds, 0.8% hits;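 active = Every replicate reaches about 75%, or at least half do and their mean reaches it too, limit read from the data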;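 also: higher means more ATP so stronger rescue from cytokine killing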
CHOP UPR activ – activators of apoptotic CHOP UPR arm, primary screen, cell-based, CHO-CHOP luciferase reporter, luminescence, uHTS | UPR activation; percent of tunicamycin response over DMSO baseline | activation, % at 10 µM | 330,000 compounds, 0.34% hits;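 active = at 10 µM dose, activation of 40% or more, normalized to positive control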
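System: CHO-CHOP luciferase reporter cell line | Buffer or medium: F12 medium containing 10% fetal bovine serum | Doses: One dose, 10 µM in 0.5% DMSO | Times: 6 h compound exposure at 37 °C after overnight seeding | Signal: Luciferase luminescence | Read-out: % activation vs tunicamycin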
SKKanGAS inh – S. pyogenes SKKanGAS growth inhibitors in kanamycin, primary screen, streptokinase expression inhibitor project, SKKanGAS strain, BacTiter-Glo luminescence; 6 h; inhibition, % at 7.5 µM; 300,000 compounds, 1.3% hits; AID 1662, 2009;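 active = mean replicate score, as percent of positive control median, at least 50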;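 also: strain carries kanamycin resistance gene driven by streptokinase promoter and grows in 40 µg/ml kanamycin; loss of luminescence reflects streptokinase promoter inhibition or plain growth inhibition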
UPR XBP1 act – activators of adaptive XBP1 UPR arm, primary screen, cell-based, CHO-XBP1 luciferase reporter, luminescence, uHTS; IRE1-XBP1 UPR activation; percent of tunicamycin response, DMSO as zero; activation, % at 20 µM; 330,000 compounds, 0.33% hits;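 active = versus positive control, 20 µM dose yields 30% or more activation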
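Material: CHO-XBP1 cells stably carrying IRE1-XBP1-driven luciferase reporter / Amount: 1000 cells per well / Compound: 20 µM, 1% DMSO / Times: 6 h treatment, 37 °C / Detection: luciferase luminescence / Measure: % activation of reporter signal versus tunicamycin and DMSO controls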
Mdm2-MdmX inh – inhibitors of human Mdm2-MdmX association, primary screen, cell-based, luminescence, split luciferase, SaOS-2, uHTS; Protein Mdm4 (Homo sapiens) + E3 ubiquitin-protein ligase Mdm2 (Homo sapiens), …; SaOS-2 split-luciferase Mdm2/MdmX complementation; inhibition, % at 8 µM; 330,000 compounds, 3% hits;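 active = inhibition of at least 50% at 8 µM in the primary screen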
Mdm2-MdmX conf – Mdm2-MdmX complex disruptors, retested hits, confirmation, luminescence, single concentration; shares compounds with Mdm2-MdmX inh; Mdm2-MdmX binding, luminescent assay; 10,000 compounds, 55% hits; inhibition, % at 8 µM; in the data active = inhibition above about 40%
FLuc counter – full-length luciferase signal inhibition, confirmation, counter-screen for Mdm2/MdmX interaction inhibitor project, cell-based, single concentration, SaOS-2; shares compounds with Mdm2-MdmX inh; SaOS-2 full-length luciferase counterscreen, luminescence; inhibition, % at 8 µM; 6,200 compounds, 77% hits; AID 504607, 2011;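 active = mean inhibition at 8 µM reaching about 37%, which flags the compound as non-specific, limit read from the data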;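 also: p53-null SaOS-2 cells with luciferase driven by a doxycycline-inducible promoter; compound on cells about two nights before reading with doxycycline added after day one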
Hits are given with their value; 0 = inactive; - = no result given; + = active, no number.

SMILES	CSC inhib	Beta cell apopt	CHOP UPR activ	SKKanGAS inh	UPR XBP1 act	Mdm2-MdmX inh	Mdm2-MdmX conf	FLuc counter
CC(=O)Nc1cccc(C(=O)/C=C/c2ccc(Br)cc2)c1	127	0	0	0	0	97	74	53
Cc1ccc(C#CC[N+]2(C)CCCCC2)cc1	0	0	0	0	0	0	-	-
CC(OC(=O)CNC(=O)c1cccs1)C(=O)Nc1ccc(S(N)(=O)=O)cc1 (stereo unspecified)	0	0	0	0	0	0	-	-
CCc1ccc(S(=O)(=O)/N=C2\C=C(Nc3ccc(C(=O)O)cc3)C(=O)c3ccccc32)cc1	-	103	0	96	0	80	52	0
O=C(c1ccccc1F)N1CCN(c2ccc([N+](=O)[O-])c3ncccc23)CC1	0	0	0	0	0	0	-	-
CCN(CC)CC(=O)Nc1scc2c1c(=O)oc1ccccc12	0	0	0	0	0	0	-	-
COC(=O)c1ccc(/C=C/c2c(-c3ccsc3)oc3ccc(N4CCOCC4)cc23)cc1	109	0	0	0	0	57	0	-
O=c1oc(-c2ccccc2F)nc2scc(-c3ccccc3)c12	0	0	0	0	0	53	50	171
Cc1ccc(S(=O)(=O)CCC(O)c2ccc(Cl)cc2)cc1 (stereo unspecified)	0	0	0	0	0	0	-	-
CSCCC(NC(=O)c1ccco1)C(=O)N1CCN(C(c2ccccc2)c2ccccc2)CC1 (stereo unspecified)	-	-	0	-	0	0	-	-
Cc1c(Cc2ccccc2)c(=O)oc2c(C)c(OCC(=O)NCC3CCC(C(=O)O)CC3)ccc12 (stereo unspecified)	0	0	0	0	0	0	-	-
Cc1nn2c(Nc3ccc(F)cc3)c3c(nc2c1-c1ccccc1)CCC3	0	0	0	0	0	0	-	-
CC1CN(C(=S)NC2CCCC2)CC(C)O1 (stereo unspecified)	0	0	0	0	0	0	-	-
Cn1cc(C(=O)N/N=C/c2ccc(Br)c([N+](=O)[O-])c2)c2ccccc21	0	0	0	0	0	51.2	0	-
C=CC1CN(C(=O)OCC(Cl)(Cl)Cl)C2CC3c4ccc(OC)cc4NC3C3CC1C2CO3 (stereo unspecified)	0	0	0	0	0	56.9	0	-
COc1ccc(/C=N/Nc2nc(N3CCCC3)nc(N3CCCC3)n2)cc1	0	0	-	0	-	-	-	-
CCOC(=O)N1CCN(c2ncnc3c2oc2nc(C(C)C)c4c(c23)CCC4)CC1	0	0	0	0	0	0	-	-
Cc1ccc(-c2nn(-c3ccccc3)cc2C(=O)N2CCN(c3ccccn3)CC2)cc1	0	0	0	0	0	0	-	-
COc1ccccc1N1CCN(C(=O)c2ccc3nc(-c4ccco4)c(-c4ccco4)nc3c2)CC1	0	0	0	0	0	53.9	0	-
COc1ccc(NS(=O)(=O)c2cc(NC(=O)c3ccc(=O)[nH]c3)ccc2N2CCOCC2)cc1	-	0	0	0	0	0	-	-
O=C(c1ccc(N2C(=O)c3ccccc3C2=O)cc1)N1CCCCC1	0	0	0	0	0	0	-	-
CC(C)S(=O)(=O)c1csc(NC(=O)Nc2cc(Cl)ccc2Cl)c1Cl	0	0	0	58.2	0	61.6	0	93.3
Cc1ccc(C)c(N2CC(C(=O)OCC(=O)Nc3cc(C)on3)CC2=O)c1 (stereo unspecified)	-	0	0	0	0	0	-	-
C=C(C)C1Cc2c(C)nn(-c3nc(C)cc(C)n3)c2C1 (stereo unspecified)	0	0	0	55.5	0	55.4	0	-
C=CCC[C@@H](Cc1ccc(F)cc1)C(=O)OC[C@@H](Cc1c[nH]c2ccccc12)NC(=O)[C@@H](CC=C)CC(=O)N[C@@H](CO)Cc1ccccc1	0	0	0	-	0	0	-	-
